# Legend:
# [1] = tested on: Rattus norvegicus; assay: Hypolipidemic activity in Wistar rat assessed as reduction in plasma triglyceride level at 369 umol/kg/day administered through diet for 4 days; format: functional; settings: 96 h
# In short: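 Young male Wistar rats, 170-190 g at start, six per group, given compound mixed into Purina Lab Chow, fed ad libitum for 4 or 10 days. Daily dose calculated from food consumption and body weight. Rats bled by cardiac puncture at end of treatment. Plasma triglycerides determined by automated procedure. Expressed as percent reduction versus a concurrent untreated control group, Student's t test.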
# [2] = tested on: Rattus norvegicus; assay: Hypolipidemic activity in Wistar rat assessed as reduction in plasma cholesterol level at 369 umol/kg/day administered through diet for 4 days; format: functional; settings: 96 h
# In short: (§1)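 Young male Wistar rats, 170-190 g at start, in groups of six, given compound mixed into Purina Lab Chow ad libitum for 4 or 10 days as stated. Daily dose was calculated from food consumption and body weight. Plasma was taken by cardiac puncture at the end and cholesterol measured by automated procedure. Results are % reduction versus a concurrent untreated control group, with Student's t test.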
# [3] = tested on: Rattus norvegicus; assay: Increase in liver weight in Wistar rat at 369 umol/kg/day administered through diet for 4 days; format: ADME, organism-based; settings: in vivo, po, 96 h
# [4] = tested on: Rattus norvegicus; assay: Hypolipidemic activity in Wistar rat assessed as reduction in plasma triglyceride level at 311 umol/kg/day administered through diet for 10 days; format: functional; settings: 240 h
# In short: (§2)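 Young male Wistar rats, 170-190 g initial weight, six per group, fed drug mixed thoroughly into Purina Lab Chow ad libitum for the stated days; daily dose calculated from food consumption and body weight. Bled by cardiac puncture at end; plasma cholesterol and triglycerides by automated procedures, expressed as percent reduction versus simultaneous untreated controls; Student's t test.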
# [5] = tested on: Rattus norvegicus; assay: Hypolipidemic activity in Wistar rat assessed as reduction in plasma cholesterol level at 311 umol/kg/day administered through diet for 10 days; format: functional; settings: 240 h; in short: as §1
# [6] = tested on: Rattus norvegicus; assay: Increase in cholesterol level in Wistar rat liver at 311 umol/kg/day administered through diet for 10 days; format: ADME, organism-based; settings: in vivo, po, 240 h
# [7] = tested on: Rattus norvegicus; assay: Increase in liver weight in Wistar rat at 311 umol/kg/day administered through diet for 10 days; format: ADME, organism-based; settings: in vivo, po, 240 h
# [8] = tested on: Rattus norvegicus; assay: Hypolipidemic activity in Wistar rat assessed as reduction in plasma cholesterol level at 169 umol/kg/day administered through diet for 10 days; format: functional; settings: 240 h; in short: as §1
# [9] = tested on: Rattus norvegicus; assay: Hypolipidemic activity in Wistar rat assessed as reduction in plasma triglyceride level at 84 umol/kg/day administered through diet for 10 days; format: functional; settings: 240 h
# [10] = tested on: Rattus norvegicus; assay: Increase in liver weight in Wistar rat at 84 umol/kg/day administered through diet for 10 days; format: ADME, organism-based; settings: in vivo, po, 240 h
# [11] = tested on: Rattus norvegicus; assay: Increase in liver weight in Wistar rat at 332 umol/kg/day administered through diet for 10 days; format: ADME, organism-based; settings: in vivo, po, 240 h
# [12] = tested on: Rattus norvegicus; assay: Hypolipidemic activity in Wistar rat assessed as reduction in plasma triglyceride level at 169 umol/kg/day administered through diet for 10 days; format: functional; settings: 240 h; in short: as §2
# [13] = tested on: Rattus norvegicus; assay: Increase in liver weight in Wistar rat at 169 umol/kg/day administered through diet for 10 days; format: ADME, organism-based; settings: in vivo, po, 240 h
# [14] = tested on: Rattus norvegicus; assay: Increase in cholesterol level in Wistar rat liver at 332 umol/kg/day administered through diet for 10 days; format: ADME, organism-based; settings: in vivo, po, 240 h
# [15] = tested on: Rattus norvegicus; assay: Increase in cholesterol level in Wistar rat liver at 84 umol/kg/day administered through diet for 10 days; format: ADME, organism-based; settings: in vivo, po, 240 h
# [16] = tested on: Rattus norvegicus; assay: Hypolipidemic activity in Wistar rat assessed as reduction in plasma cholesterol level at 84 umol/kg/day administered through diet for 10 days; format: functional; settings: AT84, Plasma, 240 h
# In short: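 Young male Wistar rats (initial weight 170-190 g), groups of six, fed compound mixed into Purina Lab Chow ad libitum for 4 or 10 days; daily dose calculated from food consumption and body weight. Bled by cardiac puncture; plasma cholesterol and triglycerides by automated procedures; percent reduction versus simultaneous untreated controls, Student's t test.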
# [17] = tested on: Rattus norvegicus; assay: Hypolipidemic activity in Wistar rat assessed as reduction in plasma cholesterol level at 332 umol/kg/day administered through diet for 10 days; format: functional; settings: 240 h; in short: as §1
# [18] = tested on: Rattus norvegicus; assay: Increase in cholesterol level in Wistar rat liver at 169 umol/kg/day administered through diet for 10 days; format: ADME, organism-based; settings: in vivo, po, 240 h
# [19] = tested on: Rattus norvegicus; assay: Hypolipidemic activity in Wistar rat assessed as reduction in plasma triglyceride level at 332 umol/kg/day administered through diet for 10 days; format: functional; settings: 240 h; in short: as §2
# [20] = tested on: Rattus norvegicus; assay: Increase in liver weight in Wistar rat at 524 umol/kg/day administered through diet for 4 days; format: ADME, organism-based; settings: in vivo, po, 96 h
# [21] = tested on: Rattus norvegicus; assay: Hypolipidemic activity in Wistar rat assessed as reduction in plasma triglyceride level at 524 umol/kg/day administered through diet for 4 days; format: functional; settings: 96 h
# [22] = tested on: Rattus norvegicus; assay: Hypolipidemic activity in Wistar rat assessed as reduction in plasma cholesterol level at 524 umol/kg/day administered through diet for 4 days; format: functional; settings: 96 h
# In short: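 Young male Wistar rats, 170-190 g initial weight, groups of six, given compound mixed thoroughly into Purina Lab Chow ad libitum for 4 or 10 days as stated. Daily dose calculated from food consumption and body weight. Bled by cardiac puncture at end of treatment; plasma cholesterol measured by automated procedure. Expressed as percent reduction versus simultaneous untreated control group; Student's t test.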
smiles,measurement,setting,value
CCCCCCCCCCCCCCOc1ccc(C(=O)C(Cl)(Cl)Cl)o1,inhibition in vivo at 369 µmol/kg,[1],33%
same,inhibition in vivo at 369 µmol/kg,[2],9%
same,Activity,[3],6%
CCCCCCCCCCCCCCCCOc1ccc(C(=O)CC(=O)O)cc1,inhibition in vivo at 311 µmol/kg,[4],49%
same,inhibition in vivo at 311 µmol/kg,[5],29%
same,Activity,[6],0%
same,Activity,[7],0%
CCCCCCCCCCCCCCOc1ccc(C(=O)CC(=O)OCc2ccccc2)cc1,inhibition in vivo at 169 µmol/kg,[8],15%
same,inhibition in vivo at 84 µmol/kg,[9],8%
same,Activity,[10],0%
same,Activity,[11],5%
same,inhibition in vivo at 169 µmol/kg,[12],70%
same,Activity,[13],1%
same,Activity,[14],10%
same,Activity,[15],0%
same,inhibition in vivo at 84 µmol/kg,[16],16%
same,inhibition in vivo at 332 µmol/kg,[17],24%
same,Activity,[18],2%
same,inhibition in vivo at 332 µmol/kg,[19],43%
CCCCCCCCCCCCCCOc1ccco1,Activity,[20],1%
same,inhibition in vivo at 524 µmol/kg,[21],0%
same,inhibition in vivo at 524 µmol/kg,[22],0%

# — ChEMBL document CHEMBL3272012, “5-(Tetradecyloxy)-2-furancarboxylic acid and related hypolipidemic fatty acid-like alkyloxyarylcarboxylic acids” (J Med Chem, 1977)
